OX1R antag-1: antagonists of human orexin 1 receptor | O43613 | CHO/OX1R cells, Fluo-8 calcium fluorescence, orexin A | inhibition, % at 5 µM | hit rate 0.43% among 330,000;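 active means inhibition above its plate's threshold, mean inhibition of all tested compounds on the plate plus 3 SD, cut at about 37% in these data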
Target sequence (O43613 whole entry, looked up): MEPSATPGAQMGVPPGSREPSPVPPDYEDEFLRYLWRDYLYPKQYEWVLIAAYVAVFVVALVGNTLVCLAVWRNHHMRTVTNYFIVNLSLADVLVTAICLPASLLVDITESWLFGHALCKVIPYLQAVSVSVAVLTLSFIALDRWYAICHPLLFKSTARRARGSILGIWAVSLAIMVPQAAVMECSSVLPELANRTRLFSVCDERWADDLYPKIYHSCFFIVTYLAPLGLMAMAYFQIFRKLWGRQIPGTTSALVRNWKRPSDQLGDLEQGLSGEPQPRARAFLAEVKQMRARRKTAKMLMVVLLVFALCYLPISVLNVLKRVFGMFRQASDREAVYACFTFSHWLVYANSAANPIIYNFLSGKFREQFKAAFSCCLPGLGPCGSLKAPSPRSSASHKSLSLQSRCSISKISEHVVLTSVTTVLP
TAAR1 antag: human TAAR1 antagonism; CHO RD-HGA16 TAAR1, Fluo-8 calcium fluorescence, antagonist; inhibition, % at 3 µM; hit rate 1.5% among 360,000; AID 624466;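 active means inhibition above a per-plate cutoff, the mean inhibition of test compounds on that plate plus 3 SD, cut at about 49% in these data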
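test system = CHO RD-HGA16 cells bearing hTAAR1 | replication = singlicate | controls = DMSO-only wells and EC80 β-PEA-stimulated wells | reagent = EC80 β-phenethylamine stimulus | read-out basis = percent inhibition of PEA-evoked calcium signal, max/basal emission ratio | schedule = seeding 17-24 h prior, 75-min 37 °C, 30-min RT dye loading | signal = kinetic Fluo-8 calcium fluorescence measurement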
CHO parental Ca: counter-screen for OX1R antagonists: effect in parental CHO cells | parental CHO-K1, ATP-induced calcium, Fluo-8 fluorescence | inhibition, % at 5.6 µM | hit rate 0.63% among 330,000 | AID 463079;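 active means inhibition above that plate's mean sample inhibition plus 3 SD, cut at about 26% in these data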
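material = parental CHO cells | also added = ATP as calcium-mobilizing challenge | dosing = single point at 5.6 µM | detection = intracellular calcium via Fluo-8 no-wash fluorescent dye | read-out = % inhibition | benchmarks = low control ATP plus DMSO, high control DMSO only | repeats = one well per compound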
TAAR1 ag: human TAAR1 agonism; Q96RJ0; CHO RD-HGA16 TAAR1, Fluo-8 calcium fluorescence; vehicle wells 0%, saturating PEA agonist 100%; activation, % at 3 µM; hit rate 0.99% among 360,000;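 active means activation above the mean activation of all test compounds in the run plus 3 SD, cut at about 38% in these data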
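Assay system: CHO-derived RD-HGA16 cells with stable Gα16 and human TAAR1; timing: 17-24 h seeding, 75 min 37 °C dye, 30 min RT; read-out: % activation from peak over basal fluorescence ratio, DMSO-to-PEA scaled; measured by: kinetic Fluo-8 calcium fluorescence; benchmarks: low control DMSO, high control PEA (EC100); doses: 3 µM single concentration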
GPR7 antagonist: antagonists of human GPR7 (neuropeptides B/W receptor 1). hit rate 1.1% among 290,000. GPR7-expressing cells, fluorescence antagonist assay. inhibition, % at 4.4 µM. AID 1861. P48145; in the data active means inhibition above about 16%, passing the limit was not always enough;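 further: cells stimulated with the agonist NPW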
OX1R antag-2: antagonists of human orexin 1 receptor (OX1R) | O43613 | hit rate 1.8% among 330,000 | OX1R-expressing cells, FRET antagonist read-out | inhibition, % at 6.6 µM; in the data active means inhibition mostly above about 38%, no sharp cut-off; inactive means mostly below about 40%
Each line names hits and unclear results; the compound was inactive in the other large screens. Compounds with a hit are over-represented: about 4.6% of the library has one in this group of screens.

O=C1C=C(Nc2cccc3cccnc23)c2ccccc2C1=O	OX1R antag-2 64
COc1cc(C(=O)NCc2cccnc2)ccc1OCC(=O)Nc1cccc(C(F)(F)F)c1	CHO parental Ca 43 (no result: GPR7 antagonist)
COc1cc(C2NC(=O)NC(C)=C2C(C)=O)ccc1O (centres undefined)	none
O=C(Oc1ccc2ccccc2c1Br)N1CCCCCC1	CHO parental Ca 33
c1csc(-c2nc3c4ccccc4c4ccccc4c3[nH]2)c1	OX1R antag-2 63.2
O=c1[nH][nH]c(C(F)(F)F)c1C=NCc1ccc(Cl)cc1	none
COc1cc(/C=N/NC(=S)NC(C)C)ccc1OCC(=O)Nc1c(C)cc(C)cc1C	TAAR1 antag 49.8
CCn1nc(C)cc1C(=O)N1CCc2c([nH]c3ccccc23)C1c1cc(F)ccc1F (centres undefined)	GPR7 antagonist 19.3
CN(Cc1ccccc1)C(=O)c1ccc(Nc2nc(C(N)Cc3ccccc3)cs2)nc1 (centres undefined)	TAAR1 ag 44.8 (no result: OX1R antag-1, CHO parental Ca, GPR7 antagonist, OX1R antag-2)
C#CCOCCOCCOCCNc1nc(N2CCN(C(=O)CCCCCCCCCCNC(=O)[C@H]([C@@H](C)CC)n3cc(CCCCCN)nn3)CC2)nc(N2CCN(C(=O)CCCCCCCCCCNC(=O)[C@H](CO)n3cc(CCCCCN)nn3)CC2)n1	CHO parental Ca 68.0 (no result: TAAR1 antag, TAAR1 ag, GPR7 antagonist)
O=C1CCCN2N=C(SCC(=O)Nc3cccc(C(F)(F)F)c3)SC2=N1	CHO parental Ca 37
CC(=O)Cc1nsc(NC(=O)c2ccc(-c3ccc(F)cc3)o2)n1	OX1R antag-2 61
Cc1ccc(NC(=O)Nc2ccc(F)c(Cl)c2)cc1	CHO parental Ca 69, GPR7 antagonist 29
O=C(NCCNCC(O)COc1ccc(O)cc1)N1CCOCC1 (centres undefined)	none (no result: OX1R antag-1, CHO parental Ca, GPR7 antagonist, OX1R antag-2)
CCc1ccc(CN(C)CC(=O)Nc2ccc(S(=O)(=O)N3CCOCC3)cc2)cc1	none (no result: GPR7 antagonist)
CCN(CC)C(=O)c1ccccc1NC(=O)c1ccccc1	none
CCc1cccc(C)c1NC(=S)N(CCN(C)C)Cc1cccs1	none
Cc1cc(O)cc(C)c1NS(=O)(=O)c1ccc2ccccc2c1	none
O=c1c(/C=N/O)c(Nc2ccccc2)nc2ccccn12	OX1R antag-2 72.9
C/C(=C1/C(=O)N(c2ccc([N+](=O)[O-])cc2)N=C1c1ccccc1)N(C)C	OX1R antag-2 42 (no result: TAAR1 antag, TAAR1 ag)
CC(=O)Nc1cccc(NC(=O)c2oc3ccccc3c2C)c1	OX1R antag-2 62
CCC(CO)[n+]1c(C)cc(/C=C2\Sc3ccccc3N2Cc2ccccc2)cc1C (centres undefined)	CHO parental Ca 41
CN(C)S(=O)(=O)Oc1ccsc1C(=O)Nc1cccc(Cl)c1	none
Cc1c(C(=O)N2CCOCC2)sc2nc(-c3ccccc3)cn12	none
CC1=C(C(=O)OCC2CCCO2)C(c2ccc(F)cc2)NC(=O)N1 (centres undefined)	none
CCOC(=O)c1c(C)[nH]c(C)c1S(=O)(=O)NCc1ccccc1OCC	OX1R antag-2 62
CC(C)[C@H](NC(=O)c1ccccc1F)C(=O)NNC(=O)c1cccs1	none (no result: GPR7 antagonist)
Cc1ccc(CNC(=O)c2ccc(N(C)S(=O)(=O)c3ccccc3)cc2)cc1	none
COc1ccc(Cl)cc1Nc1nc(NCCO)nc(N2CCCC2)n1	none
CC(C)=CCCC(C)c1cc(C(=O)NCCc2ccc(O)cc2)c(N)s1 (centres undefined)	TAAR1 ag 40.5 (no result: OX1R antag-1, CHO parental Ca, GPR7 antagonist, OX1R antag-2)
Cc1ccc(NC(=O)CSc2nnc3ccc(-c4cccnc4)nn23)cc1	none (no result: GPR7 antagonist)
COc1ccc2sc(-c3ccc(N(C)C)cc3)c(C#CCCO)c2c1	OX1R antag-2 51 (no result: GPR7 antagonist)
N#C/C(=C(/O)CCl)c1nc(-c2ccccc2)cs1	GPR7 antagonist 19
Nc1nc(-c2ccc(Br)s2)c(Br)s1	none
COc1ccc(CNC(=O)CN(Cc2ccc(OC)cc2)C(=O)c2csnn2)cc1	none
Cc1cccc(CCNC(=O)CCS(=O)(=O)c2cc3c(cc2C)NC(=O)CO3)c1	none
